Results reported in ChEMBL document CHEMBL4680134, “Structural optimization of natural product nordihydroguaretic acid to discover novel analogues as AcrB inhibitors” (Eur J Med Chem, 2020).
Activity calls are given as the source filed them. The calls are words filed in the database; no cut-off is given here.

Experiments:
[1] = target: T1, Multidrug efflux pump subunit AcrB (Escherichia coli (strain K12)) (UniProt P31224); assay: Inhibition of AcrB in Escherichia coli BW25113 assessed as potentiation of erythromycin induced antibacterial activity by measuring fold change in erythromycin MIC at 128 ug/ml measured after 18 hrs by checkerboard titration method relative to erythromycin alone; settings: dose 128.0 µg/ml
T1 sequence (whole entry): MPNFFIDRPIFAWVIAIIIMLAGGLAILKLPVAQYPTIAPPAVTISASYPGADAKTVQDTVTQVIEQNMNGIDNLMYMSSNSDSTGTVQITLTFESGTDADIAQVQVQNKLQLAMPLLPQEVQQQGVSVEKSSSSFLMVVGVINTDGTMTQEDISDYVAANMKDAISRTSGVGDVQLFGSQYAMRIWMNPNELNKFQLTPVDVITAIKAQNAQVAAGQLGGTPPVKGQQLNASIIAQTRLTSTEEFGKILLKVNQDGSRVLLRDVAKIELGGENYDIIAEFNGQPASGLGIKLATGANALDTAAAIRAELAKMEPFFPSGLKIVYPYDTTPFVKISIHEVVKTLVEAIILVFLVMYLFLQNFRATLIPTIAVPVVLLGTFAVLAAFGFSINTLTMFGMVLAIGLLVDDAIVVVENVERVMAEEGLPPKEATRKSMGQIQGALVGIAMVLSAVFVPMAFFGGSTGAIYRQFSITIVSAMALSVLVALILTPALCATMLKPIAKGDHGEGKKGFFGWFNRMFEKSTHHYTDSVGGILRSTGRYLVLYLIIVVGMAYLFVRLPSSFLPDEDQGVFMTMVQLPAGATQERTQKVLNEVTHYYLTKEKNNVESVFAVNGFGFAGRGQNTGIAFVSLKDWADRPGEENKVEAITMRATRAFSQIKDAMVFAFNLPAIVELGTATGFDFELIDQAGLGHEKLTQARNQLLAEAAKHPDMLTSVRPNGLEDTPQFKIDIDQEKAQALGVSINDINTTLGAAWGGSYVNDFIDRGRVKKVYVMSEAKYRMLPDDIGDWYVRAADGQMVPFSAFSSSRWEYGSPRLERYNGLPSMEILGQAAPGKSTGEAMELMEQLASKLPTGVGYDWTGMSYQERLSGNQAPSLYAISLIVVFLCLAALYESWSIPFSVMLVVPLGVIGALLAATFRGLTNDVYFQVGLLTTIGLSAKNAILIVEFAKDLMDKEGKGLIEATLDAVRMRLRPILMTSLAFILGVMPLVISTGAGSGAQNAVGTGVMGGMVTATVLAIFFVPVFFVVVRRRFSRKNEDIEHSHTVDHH

[2] = target: T1, Multidrug efflux pump subunit AcrB (Escherichia coli (strain K12)); assay: Inhibition of AcrB in Escherichia coli BW25113 assessed as reduction in glucose-induced nile red efflux at 500 uM preincubated for 15 mins followed by nile red addition and incubated for 3 hrs in shaker in presence of CCCP by fluorimetric analysis; settings: time 195.0 min
Outline: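 Wild-type E. coli cells with active AcrB were preloaded with Nile Red, with or without compound, before fluorescence recording began. At 100 sec, 0.2% glucose was added to re-energize the cells and trigger efflux, which was followed by fluorometry. An acrB-deleted isogenic strain served as the maximum-accumulation (no-efflux) reference. Triplicate experiments used different cell batches.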

[3] = target: T1, Multidrug efflux pump subunit AcrB (Escherichia coli (strain K12)); assay: Inhibition of AcrB in Escherichia coli BW25113 assessed as potentiation of chloramphenicol induced antibacterial activity by measuring fold change in chloramphenicol MIC at 128 ug/ml measured after 18 hrs by checkerboard titration method relative to chloramphenicol alone; settings: dose 128.0 µg/ml
Cell membrane [4] = assay: Induction of outer membrane permeabilization in wild type Escherichia coli BW25113 assessed as increase in nitrocefin hydrolysis at 256 ug/ml by spectrophotometry analysis; settings: dose 256 µg/ml
Outline: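 Outer-membrane permeability: intact E. coli treated with 10 µM CCCP to block nitrocefin efflux, then exposed to compound. Nitrocefin hydrolysis by periplasmic β-lactamase followed as increasing absorbance at 490 nm over time. Polymyxin B as permeabilizer control, untreated cells as baseline. Duplicate experiments on different days.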

[5] = target: T1, Multidrug efflux pump subunit AcrB (Escherichia coli (strain K12)); assay: Inhibition of AcrB in Escherichia coli BW25113 assessed as potentiation of levofloxacin induced antibacterial activity by measuring levofloxacin MIC at 256 ug/ml measured after 18 hrs by checkerboard titration method (reference value: 0.06 ug/ml); settings: dose 256.0 µg/ml
[6] = target: T1, Multidrug efflux pump subunit AcrB (Escherichia coli (strain K12)); assay: Inhibition of AcrB in Escherichia coli BW25113 assessed as potentiation of rifampicin induced antibacterial activity by measuring rifampicin MIC at 256 ug/ml measured after 18 hrs by checkerboard titration method (reference value: 16 ug/ml); settings: dose 256.0 µg/ml
Cell membrane [7] = assay: Induction of inner membrane permeabilization in CCCP treated wild type Escherichia coli BW25113 at 64 to 256 ug/ml measured after 10 mins by Di0C2(3) probe based fluorimetric method; settings: escherichia coli bw25113, 10 min, dose 64-256 µg/ml
Outline: (§1)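 Cells left untreated or exposed to compound at 8-256 µg/mL for 10 min, then DiOC2(3) added and fluorescence followed to plateau. Cells re-energized with 0.5% glucose; membrane potential build-up read as fluorescence rise to plateau, then dissipated with CCCP.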

[8] = target: T1, Multidrug efflux pump subunit AcrB (Escherichia coli (strain K12)); assay: Inhibition of AcrB in Escherichia coli BW25113 assessed as reduction in glucose-induced nile red efflux at 100 to 200 uM preincubated for 15 mins followed by nile red addition and incubated for 3 hrs in shaker in presence of CCCP by fluorimetric analysis; settings: dose 100-200 µM, time 195.0 min
Outline: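 Whole-cell efflux: wild-type and ΔAcrB cells preloaded with Nile Red, with or without compound, before fluorescence readings. Efflux triggered at 100 s with 0.2% glucose and followed by fluorometry. The ΔAcrB strain marks maximal accumulation. Triplicate experiments with different cell batches.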

Cell membrane [9] = assay: Induction of inner membrane permeabilization in CCCP treated wild type Escherichia coli BW25113 at 64 ug/ml measured after 10 mins by Di0C2(3) probe based fluorimetric method; settings: escherichia coli bw25113, 10 min, dose 64 µg/ml; outline: as §1
Cell membrane [10] = assay: Induction of inner membrane permeabilization in CCCP treated wild type Escherichia coli BW25113 at 128 ug/ml measured after 10 mins by Di0C2(3) probe based fluorimetric method; settings: escherichia coli bw25113, 10 min, dose 128 µg/ml; outline: as §1
[11] = Growth inhibition of Escherichia coli harboring AcrB deletion mutant at higher concentration after 18 hrs by broth microdilution assay
Outline: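 MIC determined by 96-well broth microdilution in E. coli BW25113 expressing AcrB ((+)AcrB) and an isogenic acrB-deleted strain ((-)AcrB). Used to set the compound concentrations for synergy testing that produce no direct antibacterial effect.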

[12] = target: T1, Multidrug efflux pump subunit AcrB (Escherichia coli (strain K12)); assay: Inhibition of AcrB in Escherichia coli BW25113 assessed as potentiation of levofloxacin induced antibacterial activity by measuring fold change in levofloxacin MIC at 32 ug/ml measured after 18 hrs by checkerboard titration method relative to levofloxacin alone; settings: dose 32.0 µg/ml
[13] = target: T1, Multidrug efflux pump subunit AcrB (Escherichia coli (strain K12)); assay: Inhibition of AcrB in Escherichia coli BW25113 assessed as potentiation of erythromycin induced antibacterial activity by measuring fold change in erythromycin MIC at 32 ug/ml measured after 18 hrs by checkerboard titration method relative to erythromycin alone; settings: dose 32.0 µg/ml

| Structure (SMILES) | inhibition [2] | MIC [5] [µg/mL] | MIC [6] [µg/mL] | other results |
| --- | --- | --- | --- | --- |
| Nc1ccc(C(=O)NCCc2ccc(O)c(O)c2)cc1 | Active | – | – | fold change (FC) [1]: 4; fold change (FC) [3]: 4 |
| C[C@H](Cc1ccc(O)c(O)c1)[C@@H](C)Cc1ccc(O)c(O)c1 [MASOPROCOL] | – | 0.03 | 16 | Activity (Cell membrane [4]): Toxic; Activity (Cell membrane [7]): Toxic |
| O=C(NCCc1ccc(O)c(O)c1)c1ccc(O)c(O)c1 | – | – | – | inhibition [8]: Active; Activity (Cell membrane [4]): Non-Toxic; Activity (Cell membrane [9]): Non-Toxic |
| Oc1ccc(CCCCCCc2ccc(O)c(O)c2)cc1O | – | 0.06 | 16 | – |
| Oc1ccc(CCCCc2cc(O)c(O)c(O)c2)cc1O | Active | 0.06 | 16 | Activity (Cell membrane [10]): Non-Toxic; Activity (Cell membrane [4]): Non-Toxic |
| Nc1cc(N)cc(C(=O)NCCc2ccc(O)c(O)c2)c1 | – | – | – | inhibition [8]: Active; Activity (Cell membrane [9]): Non-Toxic |
| Oc1ccc(CCCCc2ccc(Cl)cc2)cc1O | – | 0.06 | 16 | – |
| Oc1ccc(CCCCCCCc2ccc(O)c(O)c2)cc1O | – | 0.06 | 16 | inhibition [8]: Active; Activity (Cell membrane [9]): Non-Toxic |
| Oc1ccc(CCCCCc2ccc(O)c(O)c2)cc1O | – | 0.06 | 16 | Activity (Cell membrane [10]): Toxic; inhibition [8]: Active; growth inhibition (GI) [11]: Toxic |
| Oc1ccc(CCCCc2ccc(Br)cc2)cc1O | – | 0.06 | 16 | – |
| Oc1ccc(CCCCc2ccccc2O)cc1O | Active | 0.06 | 16 | Activity (Cell membrane [10]): Toxic |
| Oc1ccc(CCCCc2ccc(O)c(O)c2)cc1O | – | 0.06 | 16 | – |
| O=C(NCCc1ccc(O)c(O)c1)c1ccccc1O | – | – | – | fold change (FC) [12]: 2; Activity (Cell membrane [4]): Non-Toxic |
| Oc1ccc(CCCCc2cc3cccc4ccc5cccc2c5c43)cc1O | – | 0.06 | 16 | – |
| Oc1ccc(CCCc2ccc(O)c(O)c2)cc1O | Active | 0.06 | 16 | Activity (Cell membrane [4]): Non-Toxic |
| O=C(NCCc1ccc(O)c(O)c1)c1cc(O)c(O)c(O)c1 | Active | – | – | fold change (FC) [1]: 4; fold change (FC) [12]: 2; Activity (Cell membrane [9]): Non-Toxic; fold change (FC) [3]: 4 |
| Nc1ccccc1C(=O)NCCc1ccc(O)c(O)c1 | Active | – | – | – |
| Cc1ccc(C(=O)NCCc2ccc(O)c(O)c2)cc1 | – | – | – | fold change (FC) [13]: 4; growth inhibition (GI) [11]: Toxic |
